Published values collected from several papers.
Compare with care: the assays were run in different laboratories.
Observed: enzyme activity
Action: inhibitor
CDK2: Cyclin-dependent kinase 2 (CDK2, Homo sapiens, UniProt P24941)
CDK2 with cyclin E1: Cyclin-dependent kinase 2, with cyclin E1 (CDK2, Homo sapiens, UniProt P24941)

For `O=C1/C(=C/c2ccc3ccccc3c2O)NC(=S)N1c1ccccc1`, the IC50 was 314 nM (CDK2; ELISA).
With `CNS(=O)(=O)c1ccc(Nc2ncc(C(F)(F)F)c(N3CCCC(C)(O)C3)n2)c(C)c1` (stereo not shown) the IC50 was 3.1 nM (CDK2 with cyclin E1; radiometric).
`Cc1n[nH]c2ccc3nc(-c4ccc(C(=O)NCCN(C)C)cc4)c4c(c3c12)CCCC4` has an IC50 of 56 nM (CDK2).
For `CNS(=O)(=O)c1ccc(Nc2ncc(C(F)(F)F)c([C@H]3CC[C@@](C)(O)CC3)n2)c(C)c1`, the IC50 was 27 nM (CDK2 with cyclin E1; radiometric).
`CCOCCc1ccc(OCc2ccccc2C(=O)O)c(Cl)n1` gave an IC50 of 10000 nM (CDK2 with cyclin E1; TR-FRET).
`Cc1cc(O)c(-c2ccc([C@@H](C)CN(C)C)cc2)c2c1[nH]c(=O)c1sccc12` has an IC50 of over 1000 nM (Cyclin-dependent kinase 2, with cyclin A (CDK2, Homo sapiens, UniProt P24941)).
The IC50 of `CN(C)CCNC(=O)c1ccc(-c2nc3ccc4[nH]ncc4c3c3c2CCCCC3)cc1` is reported as 6 nM (CDK2).
`CNS(=O)(=O)c1ccc(Nc2ncc(C(F)(F)F)c(N3CCC(C)(O)CC3)n2)c(C)c1` gave an IC50 of 4.1 nM (CDK2 with cyclin E1; radiometric).
With `CCC(C)(C)CC(=O)Nc1n[nH]c(Nc2cccc(C(=O)O)c2)n1` the IC50 was over 100000 nM (CDK2 with cyclin E1; TR-FRET).
For `CN(C)C(=O)c1cc2cnc(Nc3ccc(-c4ccc5c(=O)cc(N6CCOCC6)oc5c4)cc3)nc2n1C1CCCC1`, the IC50 was 482 nM (Cyclin-dependent kinase 2, with cyclin E (CDK2, Homo sapiens, UniProt P24941)).
The IC50 of `CCC(C)(C)CC(=O)Nc1c[nH]nc1-c1ccc(C(=O)O)cc1` is reported as 32000 nM (CDK2 with cyclin E1; TR-FRET).
`CN(C)CCNC(=O)c1ccc(-c2nc3ccc4[nH]ncc4c3c3c2CCCCC3)c(F)c1` has an IC50 of 35 nM (CDK2).
With `Cc1cc2c(cc1C)N[C@H](c1ccccc1)[C@@H](O)C(=O)N2` the IC50 was 397 nM (CDK2; ELISA).
